Measurements taken from paper PMC3838204 (Journal of the American Chemical Society, 2013).

Assay: Hydrolysis of peptide-thioester
Format: physicochemical
Outline: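 The Asp peptide-thioester (~2 mM) was incubated with Cys-peptide (~2.4 mM) in helium-purged buffer: 6 M Gu·HCl, 200 mM Na2HPO4, 10 mM TCEP·HCl, 20 mM MPAA, pH 7.0, RT, 18–24 h. Monitoring was by LC-MS and RP-HPLC (210 nm). Control omitted Cys-peptide and MPAA, at pH 6.8 for 19 h. The thioester was also examined after HF deprotection/cleavage.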

Row | Substance | hydrolysis of the peptide-thioester after HF deprotection and cleavage (after HF deprotection and cleavage) | hydrolyzed product formed from the peptide-thioester (control in absence of the Cys-peptide and without added MPAA, 19 h, pH 6.8) | hydrolysis of the peptide-thioester during the ligation reaction (ligation conditions: 6 M guanidine hydrochloride, 200 mM Na2HPO4, 10 mM TCEP, 20 mM MPAA, pH 7.0, RT, 18–24 hours, LC-MS) | hydrolysis of the thioester, control (control in absence of the Cys-peptide and without added MPAA)
1 | LYRAD-^αCOSR` | no hydrolysis | about 30% | nor was significant hydrolysis | 
2 | LYRAX-^αCOSR` [−Glu-α-thioester] |  |  |  | no significant hydrolysis
